# Sampled rows, rich in hits. Any-hit rate of the full collection: about 5.8%.
# Pf Dd2 growth: P. falciparum Dd2 growth inhibitors, primary screen, SYBR Green fluorescence, single dose replicates. activity change, % at 10 µM. 72 h; active compounds read low. hit rate 2.3% among 94,000; in the data active means activity change below about -80%
# Tcruzi prolif: T. cruzi intracellular proliferation inhibitors, primary screen, cell-based, beta-gal Tulahuen parasites, NIH3T3 host, luminescence | T. cruzi beta-gal in NIH3T3, GalScreen luminescence, 90 h | AID 624255, 2012 | inhibition, % at 8.34 µM | hit rate 5.9% among 77,000;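 active means mean inhibition above about 93%, with at least 55% of replicates each passing it, limit read from the data, passing the limit was not always enough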
# GASC1 inh: inhibitors of GASC-1 (KDM4C) histone demethylase, primary screen, biochemical, single concentration HTS; GST-KDM4C 2-372, H3K9me3 peptide, LANCE TR-FRET; inhibition, % at 12.5 µM; hit rate 0.15% among 96,000;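 active means mean replicate inhibition above about 25%, with at least 55% of replicates also reaching it, limit read from the data, passing the limit was not always enough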
# Target sequence (Q9H3R0 2-372 limits assumed): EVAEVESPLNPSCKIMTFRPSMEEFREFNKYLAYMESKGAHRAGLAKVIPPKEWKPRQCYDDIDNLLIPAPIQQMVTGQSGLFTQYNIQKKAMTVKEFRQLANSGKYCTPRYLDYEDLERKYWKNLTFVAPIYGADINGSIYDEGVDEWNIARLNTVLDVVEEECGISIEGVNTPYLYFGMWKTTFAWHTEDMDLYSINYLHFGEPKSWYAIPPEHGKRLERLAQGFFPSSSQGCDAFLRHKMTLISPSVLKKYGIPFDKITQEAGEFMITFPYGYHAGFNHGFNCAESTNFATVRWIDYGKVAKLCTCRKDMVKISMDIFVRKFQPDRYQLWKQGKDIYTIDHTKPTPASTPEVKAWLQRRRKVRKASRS
#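 Material: N-terminal GST-fused human GASC-1 (KDM4C) fragment, residues 2-372. Input: 10 nM enzyme. Incubation: enzyme reaction 30 min, then detection 60 min, both room temperature. Doses: one test concentration per compound. Read-out basis: inhibition from TR-FRET ratio decrease. Detection: LANCE TR-FRET, excitation 340 nm, emissions 618 and 671 nm.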
# IDH1 R132H inh: inhibitors of IDH1 R132H reductase, primary screen, biochemical, plate reader, single point. Isocitrate dehydrogenase [NADP] cytoplasmic (Homo sapiens), O75874. diaphorase/resazurin fluorescence, 60 min. inhibition, % at 10 µM. hit rate 0.18% among 70,000; in the data active means inhibition above about 34%;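 further: 0% = DMSO and 100% = no enzyme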
# Starred values were filed as active, the others as inactive; · = no result shown.
SMILES,Pf Dd2 growth,Tcruzi prolif,GASC1 inh,IDH1 R132H inh
CCCN(C)C[C@H]1Oc2ncc(C#CC3CC3)cc2C(=O)N([C@H](C)CO)C[C@H]1C,-83*,63,0,0
COc1ccc(NC(=O)Nc2ccc3c(c2)C(=O)N([C@@H](C)CO)C[C@@H](C)[C@H](CN(C)Cc2ccc(C(F)(F)F)cc2)OCCCC[C@@H](C)O3)cc1,-85*,72,0,0
C/C=C/c1ccccc1[C@H]1[C@@H](C#N)N(C(=O)NC2CCCC2)[C@H]1CO,-82*,·,0,·
CC(C)(C)c1ccc(-c2nnc(SCC(=O)Nc3ccccc3)n2-c2ccccc2)cc1,·,·,·,0
CN(CC(=O)Nc1ccc(F)c(Cl)c1)S(=O)(=O)c1ccc(F)cc1,·,·,·,-1
COc1ccccc1CN1C[C@@H](C)[C@H](OC)CN(C)C(=O)c2ccc(NC(=O)Nc3ccccc3OC)cc2OC[C@H]1C,-90*,28,1,1
O=C(c1cccnc1)N1CCCCN2[C@H](CO)[C@@H](c3ccc(C#Cc4ccccn4)cc3)[C@H]2C1,34,38,0,·
COc1cccc(NC(=O)CSc2nc3ccccc3c(=O)n2-c2cccc(C(F)(F)F)c2)c1,·,·,·,0
COc1cccc(C#Cc2ccc([C@@H]3[C@@H](C#N)N(C(=O)C4CCCC4)[C@@H]3CO)cc2)c1,-47,·,-2,·
Cc1cc(C(=O)Nc2cccc3c2O[C@H](CN(C)Cc2ccc(C(=O)Nc4ccccc4N)cc2)[C@@H](C)CN([C@H](C)CO)C3=O)n(C)n1,-88*,98,17,·
Cc1cc(Br)c(NC(=O)CSc2ncn(-c3ccccc3)n2)cc1C,·,·,·,1
C[C@H](CO)N1C[C@H](C)[C@@H](CN(C)C(=O)Nc2ccc(F)cc2)Oc2cc(-c3ccncc3)ccc2S1(=O)=O,-32,93,0,-1
O=C(Nc1ccccc1)N1C[C@@H]2N[C@H](C1)[C@@H]2c1ccc(/C=C/c2ccccc2)cc1,-89*,·,-3,·
O=C(CSc1n[nH]c(-c2ccncc2)n1)Nc1sc2c(c1C(=O)Nc1ccccc1)CCCC2,·,·,·,0
COc1ccc(S(=O)(=O)Nc2ccc3c(c2)CC(=O)N([C@H](C)CO)C[C@H](C)[C@@H](CN(C)Cc2ccc(C(=O)Nc4ccccc4N)cc2)O3)cc1,-85*,49,-5,0
CCCN(C)C[C@H]1Oc2ncc(C#Cc3ccc(F)cc3)cc2C(=O)N([C@@H](C)CO)C[C@H]1C,-86*,92,-2,-1
O=C(CCN1C(=O)c2ccccc2C1=O)Nc1ccc([N+](=O)[O-])cc1,·,·,·,0
COc1ccccc1NC(=O)N(C)C[C@@H]1Oc2ncc(C#CC(C)C)cc2C(=O)N([C@@H](C)CO)C[C@H]1C,-82*,51,7,1
Cc1ccccc1S(=O)(=O)N1[C@@H](C#N)[C@@H](c2ccc(-c3ccc(F)cc3)cc2)[C@@H]1CO,-13,107*,-3,·
COc1ccccc1NC(=O)C1=C(C)Nc2ncnn2C1c1ccncc1 (stereo not given),·,·,·,-1
C[C@H]1CCCCO[C@@H](CN(C)Cc2ccccc2)[C@@H](C)CN([C@@H](C)CO)C(=O)c2cc(NC(=O)Nc3ccc(C(F)(F)F)cc3)ccc2O1,-86*,82,1,0
COC(=O)c1ccccc1NC(=O)CC(O)(C(F)(F)F)C(F)(F)F,·,·,·,0
COc1ccc(NC(=O)N(C)C[C@H]2OCCCC[C@@H](C)Oc3ccc(N(C)C)cc3C(=O)N([C@@H](C)CO)C[C@H]2C)cc1,-83*,37,4,·
O=C(C[C@@H]1C[C@@H]2c3cc(NC(=O)c4ccc5c(c4)OCO5)ccc3O[C@@H]2[C@H](CO)O1)NCc1ccc(Cl)cc1,-10,9,-1,0
C[C@H](CO)N1C[C@H](C)[C@H](CN(C)S(=O)(=O)c2ccc(C(F)(F)F)cc2)OCc2ccccc2-c2c(n(C)c3ccccc23)C1=O,-94*,·,0,·
